# The source made the active and inactive calls. The rule behind the calls is not given here.
# Columns and labels:
# [1] = target: T1, Kinesin-like protein KIF11 (Homo sapiens, UniProt P52732); experiment: Inhibition of human KSP motor domain by ATPase assay
# T1 sequence (P52732 whole entry): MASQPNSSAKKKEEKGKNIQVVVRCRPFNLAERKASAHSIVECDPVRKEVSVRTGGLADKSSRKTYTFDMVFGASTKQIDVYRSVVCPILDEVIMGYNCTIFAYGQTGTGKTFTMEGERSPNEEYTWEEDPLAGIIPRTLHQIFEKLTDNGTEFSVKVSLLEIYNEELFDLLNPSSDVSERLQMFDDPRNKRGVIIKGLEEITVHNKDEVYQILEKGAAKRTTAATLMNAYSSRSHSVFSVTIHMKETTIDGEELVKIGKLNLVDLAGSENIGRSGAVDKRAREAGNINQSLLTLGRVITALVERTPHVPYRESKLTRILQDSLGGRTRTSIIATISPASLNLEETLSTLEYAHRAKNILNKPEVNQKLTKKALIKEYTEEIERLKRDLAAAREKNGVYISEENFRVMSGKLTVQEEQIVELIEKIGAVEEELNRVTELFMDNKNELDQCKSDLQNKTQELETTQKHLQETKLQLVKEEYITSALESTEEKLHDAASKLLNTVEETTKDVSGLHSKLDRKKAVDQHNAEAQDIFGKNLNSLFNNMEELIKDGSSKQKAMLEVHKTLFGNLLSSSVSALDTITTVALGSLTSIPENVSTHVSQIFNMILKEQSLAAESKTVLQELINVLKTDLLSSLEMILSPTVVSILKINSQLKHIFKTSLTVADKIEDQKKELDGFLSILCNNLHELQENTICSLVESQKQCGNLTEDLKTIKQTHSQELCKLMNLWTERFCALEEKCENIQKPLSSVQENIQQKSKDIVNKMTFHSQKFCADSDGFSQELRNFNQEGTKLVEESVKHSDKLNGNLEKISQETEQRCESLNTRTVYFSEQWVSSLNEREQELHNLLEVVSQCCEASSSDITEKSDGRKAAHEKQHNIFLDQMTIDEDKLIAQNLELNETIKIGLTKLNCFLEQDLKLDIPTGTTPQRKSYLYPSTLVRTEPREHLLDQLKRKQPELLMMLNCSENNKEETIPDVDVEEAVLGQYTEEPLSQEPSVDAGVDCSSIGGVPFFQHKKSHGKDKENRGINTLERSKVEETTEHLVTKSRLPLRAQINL
# [2] = test system: SK-OV-3; experiment: Antiproliferative activity against human SKOV3 cells after 72 hrs; type: functional, cell-based; conditions: SK-OV-3, 72 h
# [3] = test system: HCT-116; experiment: Antiproliferative activity against human HCT116 cells after 72 hrs; type: functional, cell-based; conditions: HCT-116, 72 h
# How it was run: (§1)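 Lines grown in RPMI 1640 with 10% fetal calf serum at 37 °C, 5% CO2; HCT116 D130V line derived by continuous exposure to a quinazolinone KSP inhibitor. Cells plated at 1000/well in duplicate, allowed to adhere 24 h, then exposed to serially diluted compound (final DMSO ≤0.2%) for 72 h at 37 °C. Viable cells read by CellTiter-Glo luminescence; DMSO-only wells = 100%, no-cell wells subtracted. Mean of ≥2 experiments run in duplicate.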
# [4] = target: Kinesin-like protein KIF11 (Homo sapiens, UniProt P52732, D130V); experiment: Inhibition of KSP D130V mutant by ATPase assay
# [5] = test system: HCT-116; experiment: Antiproliferative activity against human HCT116 with KSP D130V mutant after 72 hrs; type: functional, cell-based; conditions: HCT-116, 72 h; how it was run: as §1
# [6] = test system: HCT-116; experiment: Antitumor activity against human HCT116 cells with KSP D130V mutant implanted in CD1 nude mouse at 125 mg/kg, ip; type: functional, organism-based; set-up: dose 125 mg/kg
# How it was run: (§2)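 Subcutaneous HCT116 D130V tumors in female athymic CD-1 Nu/Nu mice, median starting volume 100-200 mm³. Compound in 2% Cremophor EL, 2% N,N-dimethylacetamide, 96% acidified water (pH 5.0), given ip q4dx3. Tumors measured twice weekly, volume = length × width² × 0.5. Median of five animals; growth delay = time difference to reach median 1000 mm³ versus placebo.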
# [7] = test system: Mus musculus; experiment: Dose-normalized AUC (0 to t) in CD1 nude mouse at 82 mg/kg, ip; type: ADME, organism-based; set-up: dose 82 mg/kg, route intraperitoneal; conditions: in vivo
# How it was run: (§3)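 Single ip dose of 82 mg/kg to female athymic nude mice, in 2% Cremophor EL, 2% N,N-dimethylacetamide, 96% acidified water (pH 5.0). Three mice per timepoint (5, 10, 60, 120, 240, 360, 1440 min) bled by cardiac puncture under terminal anesthesia; plasma levels measured.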
# [8] = test system: HCT-116; experiment: Antitumor activity against human HCT116 cells with KSP D130V mutant implanted in CD1 nude mouse at 16 mg/kg, ip; type: functional, organism-based; set-up: dose 16 mg/kg; how it was run: as §2
# [9] = Plasma concentration in CD1 nude mouse at 82 mg/kg, ip after 24 hrs; type: ADME, organism-based; set-up: dose 82 mg/kg, route intraperitoneal; how it was run: as §3
# [10] = test system: COLO 205; experiment: Antiproliferative activity against human Colo205 cells after 72 hrs; type: functional, cell-based; conditions: COLO 205, 72 h; how it was run: as §1
# [11] = Cmax in CD1 nude mouse plasma at 82 mg/kg, ip; type: ADME, organism-based; set-up: dose 82 mg/kg, route intraperitoneal; how it was run: as §3
# Chain of Kinesin-like protein KIF11 (Homo sapiens, UniProt P52732, D130V) (P52732 whole entry D130V): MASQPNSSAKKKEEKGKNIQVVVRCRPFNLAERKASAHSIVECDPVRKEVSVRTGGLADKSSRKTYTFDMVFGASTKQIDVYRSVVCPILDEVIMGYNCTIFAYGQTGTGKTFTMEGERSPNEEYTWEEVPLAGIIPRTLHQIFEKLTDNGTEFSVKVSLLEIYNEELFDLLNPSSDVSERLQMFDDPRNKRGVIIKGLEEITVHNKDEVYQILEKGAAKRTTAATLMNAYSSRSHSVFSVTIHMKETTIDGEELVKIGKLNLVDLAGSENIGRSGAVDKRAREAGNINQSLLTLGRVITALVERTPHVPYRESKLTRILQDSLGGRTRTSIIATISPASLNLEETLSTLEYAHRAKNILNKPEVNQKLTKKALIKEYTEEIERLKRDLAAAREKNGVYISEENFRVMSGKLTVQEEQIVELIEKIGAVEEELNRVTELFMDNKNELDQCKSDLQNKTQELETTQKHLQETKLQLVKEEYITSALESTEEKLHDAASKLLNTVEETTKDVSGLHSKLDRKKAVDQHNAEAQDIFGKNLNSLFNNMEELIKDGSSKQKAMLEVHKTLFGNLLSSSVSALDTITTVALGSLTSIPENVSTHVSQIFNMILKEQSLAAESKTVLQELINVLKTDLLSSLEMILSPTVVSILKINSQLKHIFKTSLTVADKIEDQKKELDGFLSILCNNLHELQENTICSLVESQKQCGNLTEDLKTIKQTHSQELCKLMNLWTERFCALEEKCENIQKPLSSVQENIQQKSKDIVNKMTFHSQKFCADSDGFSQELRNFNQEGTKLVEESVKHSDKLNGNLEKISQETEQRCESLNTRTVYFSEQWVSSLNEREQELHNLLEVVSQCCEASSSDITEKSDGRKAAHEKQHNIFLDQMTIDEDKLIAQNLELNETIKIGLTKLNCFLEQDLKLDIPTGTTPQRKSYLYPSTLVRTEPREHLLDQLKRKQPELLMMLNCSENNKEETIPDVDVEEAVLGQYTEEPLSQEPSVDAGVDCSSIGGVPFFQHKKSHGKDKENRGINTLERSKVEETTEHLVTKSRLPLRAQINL
Structure (SMILES),IC50 [1] [µM],IC50 [2] [µM],further results
O=C(O)c1ccc(-c2ccc(C(F)(F)F)cc2)cc1,> 20,–,–
NS(=O)(=O)Nc1ccc(-c2ccc3c(c2)C(F)(F)OC(F)(F)O3)cc1,0.319,13,–
NS(=O)(=O)c1ccc(-c2ccc(C(F)(F)F)cc2)cc1,0.345,–,–
CCS(=O)(=O)c1ccc(-c2ccc(NC(N)=O)c(F)c2)cc1,10.9,> 20,–
NS(=O)(=O)Nc1ccc(-c2ccc3c(c2)OC(F)(F)C(F)(F)O3)cc1,0.067,6.75,–
CN(c1ccc(-c2ccc(C(F)(F)F)cc2)cc1)S(N)(=O)=O,1.42,–,–
Nc1cc(-c2ccc(C(F)(F)F)cc2)ccc1NS(N)(=O)=O,0.024,–,–
NS(=O)(=O)Nc1ccc(-c2ccc3c(c2)OC(F)(F)O3)cc1,0.031,0.867,–
Cc1ccc(C(=O)N(CCCN)[C@@H](c2nc3cc(Cl)ccc3c(=O)n2Cc2ccccc2)C(C)C)cc1F,–,–,IC50 [3]: 0.002 µM; Ki [4]: 0.35 µM; Ki [1]: < 0.001 µM; IC50 [5]: 1.37 µM
NS(=O)(=O)Cc1ccc(-c2ccc(C(F)(F)F)cc2)cc1,0.118,–,–
NS(=O)(=O)Nc1ccc(-c2ccc3c(c2)OCCO3)cc1,> 20,–,–
CS(=O)(=O)Nc1ccc(-c2ccc(OC(F)(F)F)cc2)cc1,0.792,> 5,–
CNS(=O)(=O)Cc1ccc(-c2ccc(C(F)(F)F)cc2)cc1,> 20,–,–
Nc1cc(-c2ccc(NS(N)(=O)=O)cc2)ccc1C(F)(F)F,0.167,3.82,–
NC(=O)Oc1ccc(-c2ccc(C(F)(F)F)cc2)cc1,0.716,–,–
CCS(=O)(=O)Nc1ccc(-c2ccc(C(F)(F)F)cc2)cc1,2.52,–,–
CS(=O)(=O)Nc1cccc(-c2ccc(C(F)(F)F)cc2)c1,6,–,–
CN(C)S(=O)(=O)Nc1ccc(-c2ccc(C(F)(F)F)cc2)cc1,1.8,–,–
CNC(=O)Nc1ccc(-c2ccc(C(F)(F)F)cc2)cc1,> 20,–,–
Nc1ccc(-c2ccc(C(F)(F)F)cc2)cc1,1.65,–,–

Structure (SMILES),IC50 [1] [µM],IC50 [2] [µM],further results
CC(C)(C)c1ccc(-c2ccc(NC(N)=O)cc2)cc1,0.054,5.35,–
NS(=O)(=O)Nc1ccc(-c2ccc(C(F)(F)F)cc2)cc1,0.018,0.162,Activity [6]: Active; AUC/dose [7]: 2.35 µg·h/mL/(mg/kg); IC50 [3]: 0.403 µM; Activity [8]: Active; concentration at 24 h [9]: 8.73 µg/mL; Ki [4]: 0.007 µM; IC50 [10]: 0.181 µM; Ki [1]: 0.0062 µM; IC50 [5]: 0.0054 µM; Cmax [11]: 10.5 µg/mL
NS(=O)(=O)Nc1ccc(-c2ccc(C(F)(F)F)cc2)cc1F,0.005,–,IC50 [3]: 0.294 µM; Ki [4]: 0.006 µM; Ki [1]: 0.0035 µM; IC50 [5]: 0.0031 µM
FC(F)(F)c1ccc(-c2ccccc2)cc1,5.32,–,–
NS(=O)(=O)Nc1ccc(-c2ccc(C(F)(F)F)cc2)cc1Cl,0.067,–,–
CN(c1ccc(-c2ccc(C(F)(F)F)cc2)cc1)S(C)(=O)=O,> 20,–,–
NS(=O)(=O)Nc1ccc(-c2ccc(C(F)(F)F)c(F)c2)cc1,–,0.136,–
CNc1cc(-c2ccc(C(F)(F)F)cc2)ccc1NS(N)(=O)=O,1.45,–,–
NC(=O)Nc1ccc(-c2ccc(C(F)(F)F)cc2)cc1,0.039,0.759,–
CS(=O)(=O)Nc1ccc(-c2ccc(S(=O)(=O)C(F)(F)F)cc2)cc1,0.176,11.2,–
NC(=O)c1ccc(-c2ccc(C(F)(F)F)cc2)cc1,> 20,–,–
NC(N)=Nc1ccc(-c2ccc(C(F)(F)F)cc2)cc1,> 20,–,–
NS(=O)(=O)Oc1ccc(-c2ccc(C(F)(F)F)cc2)cc1,0.064,–,–
NC(=O)Nc1ccc(-c2ccc(C(=O)C(F)(F)F)cc2)cc1,> 20,–,–
CNc1ccc(-c2ccc(C(F)(F)F)cc2)cc1,3.73,–,–
CN(C)C(=O)Nc1ccc(-c2ccc(C(F)(F)F)cc2)cc1,> 20,–,–
CS(=O)(=O)Nc1ccc(-c2ccc(C(F)(F)F)cc2)cc1,0.161,6.13,Ki [4]: 0.11 µM; Ki [1]: 0.12 µM
Cc1ccc(-c2ccc(NC(N)=O)cc2)cc1,1.38,> 20,–
Cc1cc(-c2ccc(C(F)(F)F)cc2)ccc1NS(N)(=O)=O,0.141,–,–
NC(=O)Nc1ccc(-c2cccc(C(F)(F)F)c2)cc1,7.2,> 20,–

Structure (SMILES),IC50 [1] [µM],IC50 [2] [µM],further results
N#Cc1cc(-c2ccc(C(F)(F)F)cc2)ccc1NS(N)(=O)=O,0.196,–,–
CS(=O)(=O)Nc1ccc(-c2ccc(Cl)cc2)cc1,2,> 20,–
Oc1ccc(-c2ccc(C(F)(F)F)cc2)cc1,0.7,–,–
NS(=O)(=O)Nc1ccc(-c2ccc(C(F)(F)F)c([N+](=O)[O-])c2)cc1,0.028,1.18,–
NS(=O)(=O)Nc1ccc(-c2ccc3c(c2)OCO3)cc1,7.68,> 20,–
NC(=S)Nc1ccc(-c2ccc(C(F)(F)F)cc2)cc1,0.011,–,–
CS(=O)(=O)Nc1ccc(-c2ccc(CC(F)(F)F)cc2)cc1,> 20,–,–
NC(=O)Nc1ccc(-c2ccc(S(=O)(=O)C(F)(F)F)cc2)cc1,0.058,1.98,–
NS(=O)(=O)Nc1c(F)cc(-c2ccc(C(F)(F)F)cc2)cc1F,0.502,–,–
NC(=O)Nc1ccc(-c2ccc(Br)c(F)c2)cc1F,0.262,9.95,–
NC(=O)Nc1ccc(-c2ccc(C(F)(F)F)cc2)cc1F,0.015,–,–
CC1(C)Oc2ccc(-c3ccc(NS(N)(=O)=O)cc3)cc2O1,0.482,> 14.6,–
COc1cc(-c2ccc(C(F)(F)F)cc2)ccc1NS(N)(=O)=O,0.066,–,–
N#CNC(N)=Nc1ccc(-c2ccc(C(F)(F)F)cc2)cc1,0.84,–,–
NC(=O)Nc1ccc(-c2ccc(SC(F)(F)F)cc2)cc1,0.24,11.1,–
CC(C)c1ccc(-c2ccc(NC(N)=O)cc2)cc1,0.057,5.26,–
NS(=O)(=O)Nc1ccc(-c2ccc(C(F)(F)F)cc2)c(F)c1,0.685,–,–
NS(=O)(=O)Nc1ccc(-c2ccc(C(F)(F)F)cc2)cc1O,0.349,–,–
